The structures appear in SMILES notation. The source made the active and inactive calls.

The subject of one data set is Leishmania donovani. Description: Antileishmanial activity against promastigotes of Leishmania donovani by alamar blue assay. It is filed as functional, organism-based. The settings on record: Leishmania donovani; for IC50: read-out: IC50. Background: Resazurin is reduced to fluorescent resorufin, in cell work by metabolically active cells.
For a further data set, the system named is Nakaseomyces glabratus. Briefly: Antifungal activity against Candida glabrata at 20 ug/ml. It is filed as functional, organism-based.
Data set [1] is described as follows: Hematotoxicity against RBC assessed as formation of methemoglobin at 20 ug/ml relative to control. It is filed as cell-based. The conditions noted are these: erythrocyte. The method, boiled down:
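Metabolism-linked methemoglobin toxicity in vitro. Percent MetHb formation was determined at 20 µg/mL of compound relative to vehicle control.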

Data set [2] deals with Candida albicans. Description: Antifungal activity against Candida albicans ATCC 90028. It is filed as functional, organism-based.
The subject of data set [3] is Staphylococcus aureus. Description: Antibacterial activity against Staphylococcus aureus by CLSI method. It is filed as functional, organism-based.
Data set [4] has as its system Staphylococcus aureus. Description: Antibacterial activity against methicillin-resistant Staphylococcus aureus ATCC 43300 by CLSI method. It counts as functional, organism-based. In outline:
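Broth dilution method (NCCLS M7-A5). […] MIC is the lowest concentration allowing no detectable growth. MBC is the lowest concentration killing the organism. Highest test concentration was 20 µg/mL.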

Data set [5] has as its system Mycobacterium intracellulare. Briefly: Antibacterial activity against Mycobacterium intracellular ATCC 23068 at 20 ug/ml by CLSI method. It is filed as functional, organism-based.
Data set [6] relates to Plasmodium falciparum. Description: Antimalarial activity against chloroquine-resistant Plasmodium falciparum W2 by LDH assay. It is filed as functional, organism-based. The conditions noted are these: Plasmodium falciparum, W2; read-out: IC50. In outline:
(§1)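 Antiplasmodial activity was measured in vitro against P. falciparum blood-stage cultures. Read-out was parasite lactate dehydrogenase (LDH) activity, with IC50 values expressed in µg/mL. The same protocol was used for the D6 and W2 strains.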

In data set [7] the test system is Candida albicans. Description: Antifungal activity against Candida albicans ATCC 90028 at 20 ug/ml. It counts as functional, organism-based.
For data set [8], the system named is Mycobacterium intracellulare. Description: Antibacterial activity against Mycobacterium intracellular ATCC 23068 by CLSI method. It counts as functional, organism-based.
For another data set, the system named is Vero. Description: Cytotoxicity against african green monkey Vero cells up to 10 ug/ml by neutral red assay. The settings on record: chlorocebus sabaeus. It is filed as cell-based. In outline:
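Vero (monkey kidney) cells were exposed up to a highest concentration of 10 µg/mL. Viability was read by neutral red uptake.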

For data set [9], the system named is Cryptococcus neoformans. Briefly: Antifungal activity against Cryptococcus neoformans ATCC 90113. It is filed as functional, organism-based.
The next data set deals with Pichia kudriavzevii. Briefly: Antifungal activity against Candida krusei at 20 ug/ml. It is filed as functional, organism-based.
The next data set concerns Aspergillus fumigatus. Description: Antifungal activity against Aspergillus fumigatus ATCC 90906 at 20 ug/ml. It is filed as functional, organism-based.
The nature of data set [10]: Inhibition of beta-hematin formation. It counts as functional.
Another data set deals with Plasmodium berghei. Briefly: Antimalarial activity against Plasmodium berghei infected in mouse assessed as negative parasitemia level at 100 mg/kg, po qd for 4 days measured up to 7 days. It counts as functional, organism-based. More on the design: dose 100 mg/kg. The method, boiled down:
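Mice infected with P. berghei (sensitive strain), 6 per group, dosed orally at 10–100 mg/kg/day × 4. Suppression meant negative parasitemia in all treated animals up to D+7. Survivors were counted at D+60.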

The test system of data set [11] is Plasmodium falciparum. Briefly: Antimalarial activity against chloroquine-sensitive Plasmodium falciparum D6 by LDH assay. It counts as functional, organism-based. The conditions noted are these: Plasmodium falciparum, D6; read-out: IC50. The method, boiled down:
as §1

The subject of data set [12] is Cryptococcus neoformans. Description: Antifungal activity against Cryptococcus neoformans ATCC 90113 at 20 ug/ml. It counts as functional, organism-based.

In the data set on Leishmania donovani, `COc1cc(NC(C)CCCNC(=O)NC(CCCCN)C(=O)NCCCC(C)Nc2cc(OC)cc3ccc(C(C)(C)C)nc23)c2nc(C(C)(C)C)ccc2c1.Cl` (single isomer, unassigned) had an IC90 of 36 mg/L. Also, the IC50 was determined as 21 mg/L with Leishmania donovani; 17.9 mg/L with Candida albicans [2]; 2.58 mg/L in the data set on Staphylococcus aureus [3]; 1.97 mg/L in the data set on Staphylococcus aureus [4]; 1.3 mg/L in the data set on Plasmodium falciparum [6]; 7.12 mg/L in data set [8]. The IC50 in the data set on Cryptococcus neoformans [9] came to 6.45 mg/L; in [10], 45 µM. Besides, the result in the data set on Nakaseomyces glabratus, in the data set on Pichia kudriavzevii and in the data set with Aspergillus fumigatus was inactive. For the same compound, the Methemoglobin formation in data set [1] worked out at 2.25%. Also, the minimal inhibitory concentration (MIC) came to 20 mg/L against Candida albicans [2]; 5 mg/L against Staphylococcus aureus [3]; 5 mg/L in the data set on Staphylococcus aureus [4]; 20 mg/L in data set [8]; 10 mg/L against Cryptococcus neoformans [9]. In addition, the MBC against Staphylococcus aureus [3] and in the data set on Staphylococcus aureus [4] was 5 mg/L throughout. The MBC entry in data set [5] was “inactive”. In addition, the MFC entry with Candida albicans [7] is “inactive”. The Activity entry with Vero is “Non-toxic”. This compound returned an MFC with Cryptococcus neoformans [9] of 10 mg/L. Also, in the data set with Plasmodium berghei, the result was Active.
`COc1cc(NC(C)CCCNCOC(=O)NCCCC(C)Nc2cc(OC)cc3cccnc23)c2ncccc2c1.Cl.Cl` (stereo not given) returned an IC90 with Leishmania donovani of 38 mg/L. The IC50 in the data set with Leishmania donovani is 20 mg/L; in the data set with Plasmodium falciparum [11], 2.6 mg/L; in the data set with Candida albicans [7], “Not Active”; in the data set on Cryptococcus neoformans [9], 4.5 mg/L; in [10], 101 µM. Further, the outcome in the data set with Nakaseomyces glabratus, in the data set on Pichia kudriavzevii and in the data set on Aspergillus fumigatus was inactive. The Methemoglobin formation in data set [1] was 5.3%. Besides, the MFC entry with Candida albicans [7] was “inactive”. The MIC result in the data set on Candida albicans [7] was “inactive”. The Activity entry in the data set on Vero was “Non-toxic”. In the data set on Cryptococcus neoformans [9], this compound yielded an MFC of 5 mg/L. In the data set with Cryptococcus neoformans [9], this compound returned an MIC of 5 mg/L. Also, the result with Plasmodium berghei was Active.
Turning to `COc1cc(NC(C)CCCNC(=S)NCCCC(C)Nc2cc(OC)cc3cccnc23)c2ncccc2c1.Cl.Cl` (stereo not given), in the data set with Leishmania donovani, the 90% effect level (IC90) was put at 20 mg/L. Besides, the IC50 with Leishmania donovani amounted to 4 mg/L; with Plasmodium falciparum [11], 2.3 mg/L; in the data set with Candida albicans [2], 10 mg/L; in the data set with Staphylococcus aureus [4] it was 3 mg/L; in the data set with Plasmodium falciparum [6], 2.4 mg/L; in [8], 4.5 mg/L. Also, the IC50 with Cryptococcus neoformans [9] was 15 mg/L; in data set [10] it was over 1000 µM. The outcome in the data set on Nakaseomyces glabratus, with Pichia kudriavzevii and with Aspergillus fumigatus was inactive. In addition, in [1], the Methemoglobin formation was 3.7%. The MBC with Staphylococcus aureus [4] worked out at 10 mg/L. Further, the lowest concentration to inhibit growth against Staphylococcus aureus [4] (MIC) was 5 mg/L. Moreover, the MFC result in the data set on Candida albicans [7] and in the data set on Cryptococcus neoformans [12] was “inactive” in each case. In the data set with Vero, the Activity result is given as “Non-toxic”. Moreover, the MIC result in the data set on Cryptococcus neoformans [12] was “inactive”.

As a reminder, the IC90 is the point of the concentration-response curve where the effect stands at 90%. Usually IC50 stands for the concentration that inhibits the measured activity by half. As a reminder, the MIC is the least concentration at which growth counts as inhibited. The term MBC denotes the smallest concentration meeting the test's criterion for killing. One may read the MFC as the lowest tested concentration that kills the fungus rather than only halting it.

(Values after ChEMBL document CHEMBL1641445, “Synthesis, antiprotozoal, antimicrobial, β-hematin inhibition, cytotoxicity and methemoglobin (MetHb) formation activities of bis(8-aminoquinolines)” (Bioorg Med Chem, 2011).)
